The test system of this data set is MS2 coat protein. Description: apparent Kd, MS2 coat protein; higher = weaker binding; RNA-MaP array; FMN 200 µM where present. The method in brief: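 In 100 mM Tris-HCl pH 7.5, 80 mM KCl, 4 mM MgCl2, BSA, DTT, yeast tRNA and Tween-20, SNAP-549-labelled MS2 coat protein was titrated from 0.7 or 1.5 nM, doubling to 3 µM, over designs transcribed by stalled E. coli RNA polymerase on Illumina sequencing-chip clusters. This was done first without ligand, then with ligand held constant. After green signal was normalised to red-channel RNA signal and control-cluster median Fmax, the apparent Kd was taken as the median of filtered per-cluster binding-curve fits.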

Setting [1] is: designed as: OFF switch for flavin mononucleotide, no ligand.
Setting [2] is: ligand present: flavin mononucleotide, designed as: OFF switch for flavin mononucleotide.
The mark [3] stands for this setting: designed as: ON switch for flavin mononucleotide, no ligand.
Setting [4] is: ligand present: flavin mononucleotide, designed as: ON switch for flavin mononucleotide.

Turning to “UAUUCAUACGAAGGAUAUGGUUACAUGAGGAUCACCCAUGUAUGUAUAUUGAUCUAGUUAUUUAACCAGAAGGUCGAAUAUAAA”, the apparent Kd (as a rule, a dissociation constant that holds for the conditions of the assay) reads like this: under setting [1], 35.4 nM; under setting [2], 72.6 nM.

With “GAAUUAUUACAGAAGGUGUUUUACAUGAGGAUCACCCAUGUUUUAUUGUUUAAAUUUGUUAUUUACAAGGAUAUGUUCUAUUCU”, the “apparent Kd” value runs as follows: under setting [3], 27 nM; under setting [4], 21.9 nM.

For the sequence “UCCUGAUUGAGAGGUAGGAGUGGUAGAAGGCGACCGGUGCCAGAUGACAUGAGGAUCACCCAUGUCGAGGAUAUACCACAGAAU”, the “apparent Kd” value by setting is: under setting [1], 6.96 nM; under setting [2], 13.1 nM.

For the sequence “GGAAAGUCAGGAUAUGGAUAAUAAAUACAAAUAGAAACAAACCAGAAGGGACAUGAGGAUCACCCAUGUAAACA”, the “apparent Kd” value by setting is: under setting [1], 24.1 nM; under setting [2], 23.1 nM.

Regarding “UCCUUGUCCUGAGGAUAUCCGUGGUUACCGAAAGGAGAAGGCAGGACAUGAGGAUCACCCAUGUACCCAGAAAACGUGCAGAGU”, the “apparent Kd” value runs as follows: under setting [1], 125 nM; under setting [2], 381 nM.

“UUGGACGCCGUAGGAUAUGUAGGAUAUUCCUACAUGAGGAUCACCCAUGUUGACAUGGAAGAAGGACAGAAGGACGAUGUCCAU”: the “apparent Kd” value is 277 nM under setting [3] and 4.78 nM under setting [4].

Consider “GGGUACAUCGGAGGAUAUCAUGUAAAUACAUGAGGAUCACCCAUGUCGAUGGAGACAUCGGAGAUUAAGAAGGCCGAUGUACCG”, for which the “apparent Kd” value is, setting by setting: under setting [3], 801 nM; under setting [4], 842 nM.

Turning to “AAUUAUUUACAGAAGGAGUAAGAUUAUGUAUUACUAGGAUAUGUUCACAUGAGGAUCACCCAUGUCAUUGUAGGUUUUAUAUGU”, the “apparent Kd” value is, setting by setting: under setting [1], 10.8 nM; under setting [2], 8.19 nM.

With “AGAUAACAUAGUUAUCCGUAACGGACAUGAGGAUCACCCAUGUAGGAUAUGUUACUCAACGAGUAACAGAAGGACAUGAGUCUU”, the “apparent Kd” value is, setting by setting: under setting [1], 17.3 nM; under setting [2], 102 nM.

On to “CCAAUAAGCCAAGGAUAUCAGCCGGGUACGAGGUGAGAAGGUGGCCGAGGGAAUUACGGACAUGAGGAUCACCCAUGUACCCGU”, for which the “apparent Kd” value turned out to be 4.98 nM under setting [3] and 4.21 nM under setting [4].

On to “AUCAGCUCGUCAGGAUAUACGUCACUGCGUCAGCAGUGUGGUAAGGUCACAUGAGGAUCACCCAUGUAGAAGGGACGAGCUGAU”, for which the “apparent Kd” value under setting [1] stood at 9.4 nM and the “apparent Kd” value under setting [2] is 117 nM.

For the sequence “CUAGACUGAUCAGGAUAUCAUCGCGUGGUGUAUCCCUGUGAUUACAUGAGGAUCACCCAUGUGCAUGAGAAGGGAUUACUAUGU”, the “apparent Kd” value under setting [1] worked out at 54.7 nM and the “apparent Kd” value under setting [2] was found to be 30 nM.

Turning to “UUCUUCUGAGGAUAUACAUAGAUUUACAUGAGGAUCACCCAUGUUCCUCUAUGUAUAAAUGUAGAAGGCAGAAGUU”, the “apparent Kd” value is, setting by setting: under setting [1], 16.9 nM; under setting [2], 91.2 nM.

Regarding “GGCCUGUGAGGAUAUUAGUAGUAGUCAGAAUAGACUAUUACUGAGAAGGUACAUGAGGAUCACCCAUGUUGGCC”, the “apparent Kd” value was 19.4 nM under setting [1] and 15.9 nM under setting [2].

On to “GUGGCUGUUAGGCUUGCGCCGGCGACAGAAGGCCAACAUGAGGAUCACCCAUGUACAAAGACCAUGGAGGAUAUGUUGCCAGUG”, for which the “apparent Kd” value runs as follows: under setting [3], 41.8 nM; under setting [4], 8.95 nM.

Regarding “GCGUAAAAGAUCCUAUUUAUCUACAUGAGGAUCACCCAUGUGCAGGAUAUGCUAAAAUUAAAAUAGCAGAAGGGCAAUAACCGC”, the “apparent Kd” value was determined as 54 nM under setting [1] and 179 nM under setting [2].

With “GGAUAGGACAGAGGAUAUACGGAUAGGAUCUACUAUCUUUCUCAAAUAACAUGAGGAUCACCCAUGUAGAAGGCUGUCCUAUCG”, the “apparent Kd” value is, setting by setting: under setting [1], 21.5 nM; under setting [2], 122 nM.

Regarding “CGGUACUGAGGAUAUACAUGAGGAUCACCCAUGUGUUCUAGCUAGCGUACUGGCAUUUGUAGAAGGCGGUGCUG”, the “apparent Kd” value is, setting by setting: under setting [1], 15 nM; under setting [2], 56.4 nM.

“CUCGUGUAAGGAUAUGCGAGCCACGGAAAUAAAACGUGGAGGUAGAAGGUACAUGAGGAUCACCCAUGUAAAAC”: the “apparent Kd” value stood at 25.4 nM under setting [1] and 85.3 nM under setting [2].

For the sequence “UGUUGUAUUACAGGAUAUCUAGUAUUUUUAUAUAGAGAAGGGUAUUCACAUGAGGAUCACCCAUGUAUAUACGAGGAAGUUGUG”, the “apparent Kd” value stood at 30.3 nM under setting [3] and 32.2 nM under setting [4].

Take “GCUGUGGCAUGAGGAUAUGGACAGCUUUGCUGUCCAGAAGGCAUGUCAAUAGACAUGAGGAUCACCCAUGUAGUUAACACAGCA”: the “apparent Kd” value under setting [3] is 498 nM and the “apparent Kd” value under setting [4] was found to be 39.4 nM.

Consider “GAUAGGACAGAGAAGGACAUAGCUAGAGAUACUAGCAUAAGAACCUUCACAUGAGGAUCACCCAUGUAGGAUAUCUGUCCUAUC”, for which the “apparent Kd” value by setting is: under setting [1], 3.74 nM; under setting [2], 4.85 nM.

“UUUUAACAUGAGGAUCACCCAUGUGAGGAUAUCGAAAUUUAUAUUAAUAUUUAUAAUACGAGAAGGCACAUUUU”: the “apparent Kd” value runs as follows: under setting [1], 85 nM; under setting [2], 90.6 nM.

Source of the values: the EternaBench riboswitch data.
